# High-throughput results: PubChem, several laboratories
# Rows were chosen to be rich in hits. Some 8.4% of all compounds tested hit in one or more screens of this group.
# tolC growth inh = growth inhibitors of E. coli tolC mutant, primary screen, strain BW25113 ΔtolC::kan, 384-well. hit rate 2.2% among 65,000. growth inhibition, % at 10 µM (by protocol). OD615;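 active = growth inhibition at or above a cutoff equal to the mean over every tested compound plus 3 SD, cut at about 60% in these data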;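 also: growth measured after 20 h incubation at 37 °C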
#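 signal = optical density read at 615 nm | test system = E. coli ΔtolC::kan strain BW25113 | timing = 20 h compound exposure of bacteria at 37 °C | buffer or medium = LB medium plus 50 µg/mL kanamycin | compound dosing = 10 µM final, single dose | evaluation = % inhibition of E. coli growth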
# Ecoli WT expand = growth inhibitors of wild-type E. coli, primary screen, strain BW25113, expanded library, OD600; OD600 absorbance; growth inhibition, % at 100 µM; hit rate 0.15% among 98,000; AID 710, 2007;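 active = growth inhibition above about 50% at one test dose, limit read from the data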;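 also: growth measured after 20 h incubation at 37 °C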
# Cav32 inh = Cav3.2 calcium influx blockers – cell-based, Fluo-4 calcium fluorescence, FDSS, MLSMR library, primary screen | Voltage-dependent T-type calcium channel subunit alpha-1H (Homo sapiens), O95180 | B-score at 10 µM | hit rate 4% among 100,000 | Cav3.2-expressing cells; stronger effect = lower value | AID 449739, 2010;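 active = single-dose well whose peak fluorescence ratio is a statistical outlier from its plate by either plate-standardised score or position-corrected B-score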
# PostGolgi yeast = phenotypic screen on post-Golgi transport, primary screen. inhibition, % at 10 µM. post-Golgi transport phenotypic cell assay. hit rate 0.9% among 98,000. AID 739, 2007;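 also: yeast cells grown in 1536-well plates; yeast grown about 18 h at 30C before absorbance read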
# PostGolgi ctrl = growth inhibition of yeast control strain, primary screen, counter-screen for post-Golgi transport modulator project | AID 738, 2007 | efflux-deficient yeast background strain, growth absorbance A615, 16 h | hit rate 5% among 98,000 | inhibition, % at 10 µM
# Hits are given with their value; i = inactive; nt = not tested or not shown. Rule as the data show it, unless noted: active = inhibition above about 30%; inactive = the rest.
SMILES,tolC growth inh,Ecoli WT expand,Cav32 inh,PostGolgi yeast,PostGolgi ctrl
O=C(c1cccc(S(=O)(=O)N2CCOCC2)c1)N1CCCCCC1,i,i,i,i,i
Cc1ccc2[nH]c3c(c2c1)CN(C(=O)CN1c2ccc(F)cc2CCC1C)CC3 (configuration not stated),nt,i,i,i,31.7
CCCCCOP(=O)(OCCCCC)C1(NS(=O)(=O)c2ccccc2)C=CC(=O)c2ccccc21 (configuration not stated),nt,i,i,i,i
CC(=O)N1N=C(c2ccc(C)cc2)OC1c1ccc(C(C)C)cc1 (configuration not stated),nt,i,i,i,i
O=c1cc2c(nn1Cc1ccccc1Cl)-c1ccccc1CC2,nt,i,i,i,42.5
COC(=O)C1=C(C)N(CCCC(=O)O)C(=O)NC1c1cccc2ccccc12 (configuration not stated),nt,nt,i,nt,nt
COc1ccc(-n2ccc(-c3nn(-c4cccc(C(F)(F)F)c4)ccc3=O)n2)cc1,nt,i,-4.4,i,31
CN(Cc1ccccc1)C(=O)C1CCCN(Cc2ccc(Cl)cc2)C1 (configuration not stated),nt,i,i,i,i
O=C(OCC(=O)N1N=C(c2ccc(Cl)cc2)CC1c1ccco1)c1ccccc1O (configuration not stated),nt,i,-4.7,i,i
CC1=CC(C)(C)N=C(Nc2ccc(C)cc2)S1,i,i,i,i,i
Cc1ccc(-c2nnn(CC(=O)N3c4ccccc4CCc4ccccc43)n2)cc1,nt,nt,i,nt,nt
CCCCOC(=O)CSc1nnc(-c2cc(OC)c(OC)c(OC)c2)o1,i,i,nt,i,32
O=C(O)c1nn(-c2ccccc2)nc1-c1nn(-c2ccccc2)nc1C(=O)O,i,i,i,i,i
COc1ccccc1NC(=O)C1CCCN(S(=O)(=O)c2cnc[nH]2)C1 (configuration not stated),i,i,i,i,i
Cn1c(=O)n(C/C=C/c2ccccc2)c(=O)c2c1nc1n2CCCN1c1ccc(F)cc1,i,i,i,i,31
N#CC1=C2C=CC=CN2CC1=O,i,i,i,i,i
CCCC(=O)N1CCN(c2ccc([N+](=O)[O-])c(NC(C)c3ccccc3)c2)CC1 (configuration not stated),nt,i,-6.3,i,i
CSc1nnc(CSCc2ccc(Cl)cc2Cl)n1-c1ccccc1,nt,i,i,i,51
COc1ccc(/C(O)=C/C(=O)C(=O)NNC(=O)C(O)(c2ccccc2)c2ccccc2)cc1,nt,i,-9.7,i,i
COC(=O)c1cc(=O)n(CCc2ccccc2F)c(=Nc2ccc(F)c(Cl)c2)s1,nt,i,-3.5,i,i
CCOC(=O)N1CCC(c2cc(=O)n3[nH]c(C)c(-c4ccc(F)cc4)c3n2)CC1,99,i,nt,i,i
Cc1cccc(-c2nc(CN3CCCC(C(=O)NC4CCCCCC4)C3)c(C)o2)c1 (configuration not stated),i,i,-6.92,i,i
CCCc1cc(=O)[nH]c(SCC(N)=O)n1,i,i,i,i,i
CCOc1ccccc1COC(=O)c1cccc(-n2cnnn2)c1,i,i,i,i,i
CC(Cc1ccccc1)C(=O)NCc1ccccn1 (configuration not stated),nt,nt,i,nt,nt
SMILES,tolC growth inh,Ecoli WT expand,Cav32 inh,PostGolgi yeast,PostGolgi ctrl
COC(=O)c1ccc(NC(=O)CSCc2ccccc2C)cc1,nt,i,i,i,i
Cc1ccc(-c2cc(C(=O)N3CCCc4ccccc43)c3ccccc3n2)cc1,nt,i,i,i,i
CSc1nc(C)cc(-n2ccc(=O)[nH]c2=O)n1,i,i,i,i,i
CCOC(=O)c1c(CN2CCC(C)CC2)oc2ccc(OC)cc12,i,i,-4.16,i,i
CC1(C)CC(=O)c2sc(NC(=O)C3CC3)nc2C1,i,i,nt,i,36
O=C1NC(=O)C2(COC3(CCCC3)OC2)S1,i,i,i,i,35
CCC(OC(=O)C(NC(=O)c1ccccc1)c1ccccc1)C(=O)Nc1cc(C)on1 (configuration not stated),i,i,i,42,i
C=CCSc1nnc(-c2ccccc2NC(=O)CC)c(=O)[nH]1,i,i,i,i,i
O=c1c2ccc(Cl)cc2nc(-c2cccc(C(F)(F)F)c2)n1O,nt,i,-5.9,i,i
Cc1ccc(C)c(OCC(=O)Nc2nc3ccc([N+](=O)[O-])cc3s2)c1C,nt,i,i,i,34.2
